Results from ChEMBL document CHEMBL4043297, “Synthesis and Structure-Activity Relationships of the Novel Antimalarials 5-Pyridinyl-4(1 H)-Pyridones” (J Med Chem, 2018).

Legend:
[1] = Clearance in CD1 mouse at 0.195 mg/kg, iv as bolus dose by LC-MS/MS method; format: ADME, organism-based; conditions: in vivo
How it was run: (§1)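 Specific pathogen-free female CD1 (Hsd:ICR) mice, 8 to 10 weeks old. Each compound was given as an intravenous dose and an oral dose at the levels listed. Parameters reported: Vd, clearance, t1/2, Cmax, Tmax, AUC0-t, AUC∞ and %F.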

[2] = AUC (infinity) in CD1 mouse at 9.354 mg/kg administered via oral gavage by LC-MS/MS method; format: ADME, organism-based; set-up: dose 9.354 mg/kg, route oral, time infinity; conditions: in vivo; how it was run: as §1
[3] = AUC (0 to t) in CD1 mouse at 9.354 mg/kg administered via oral gavage by LC-MS/MS method; format: ADME, organism-based; conditions: in vivo; how it was run: as §1
[4] = Half life in CD1 mouse at 0.195 mg/kg, iv as bolus dose by LC-MS/MS method; format: ADME, organism-based; conditions: in vivo; how it was run: as §1
serum albumin = serum albumin (Homo sapiens, UniProt P02768); assay: Binding affinity to human serum albumin by HPLC method; format: ADME; conditions: read-out: PB (converted)
[5] = Oral bioavailability in CD1 mouse at 9.354 mg/kg administered via gavage by LC-MS/MS method; format: ADME, organism-based; conditions: in vivo
How it was run: (§2)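 Specific pathogen-free female CD1 (Hsd:ICR) mice, 8–10 weeks old, housed in the institutional animal facility. Each compound was given intravenously at a low dose and orally at a higher dose. Vd, clearance, t1/2, Cmax, Tmax, AUC0-t, AUC∞ and %F were derived from plasma exposure after each route.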

[6] = Cmax in CD1 mouse at 9.354 mg/kg administered via oral gavage by LC-MS/MS method; format: ADME, organism-based; set-up: dose 9.354 mg/kg, route oral; conditions: in vivo; how it was run: as §1
[7] = Tmax in CD1 mouse at 9.354 mg/kg administered via oral gavage by LC-MS/MS method; format: ADME, organism-based; conditions: in vivo; how it was run: as §2
[8] = Volume of distribution in CD1 mouse at 0.195 mg/kg, iv as bolus dose by LC-MS/MS method; format: ADME, organism-based; conditions: in vivo; how it was run: as §2
Plasmodium falciparum = assay: Antimalarial activity against Plasmodium falciparum 3D7A infected in human RBC after 48 hrs by [3H]-hypoxanthine incorporation assay; format: functional
Plasmodium yoelii = assay: Schizontocidal activity against Plasmodium yoelii infected in CD1 mouse administered via oral gavage as qd for 4 days starting 1 hr post infection by YOYO-1 dye-based flow cytometric method; format: functional
How it was run: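 Blood schizontocidal activity was tested in a modified 4-day suppressive test in mice infected with P. yoelii. Four oral doses were given by gavage over four days.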

[9] = AUC (0 to t) in CD1 mouse at 8.3 mg/kg administered via oral gavage by LC-MS/MS method; format: ADME, organism-based; conditions: in vivo; how it was run: as §1
[10] = Tmax in CD1 mouse at 8.3 mg/kg administered via oral gavage by LC-MS/MS method; format: ADME, organism-based; conditions: in vivo; how it was run: as §2
[11] = Clearance in CD1 mouse at […], iv as bolus dose by LC-MS/MS method; format: ADME, organism-based; conditions: in vivo
[12] = AUC (infinity) in CD1 mouse at 8.3 mg/kg administered via oral gavage by LC-MS/MS method; format: ADME, organism-based; set-up: dose 8.3 mg/kg, route oral, time infinity; conditions: in vivo; how it was run: as §1
[13] = Cmax in CD1 mouse at 8.3 mg/kg administered via oral gavage by LC-MS/MS method; format: ADME, organism-based; set-up: dose 8.3 mg/kg, route oral; conditions: in vivo; how it was run: as §1
[14] = Half life in CD1 mouse at […], iv as bolus dose by LC-MS/MS method; format: ADME, organism-based; conditions: in vivo
[15] = Oral bioavailability in CD1 mouse at 8.3 mg/kg administered via gavage by LC-MS/MS method; format: ADME, organism-based; conditions: in vivo; how it was run: as §2
[16] = Volume of distribution in CD1 mouse at […], iv as bolus dose by LC-MS/MS method; format: ADME, organism-based; conditions: in vivo
[17] = AUC (0 to t) in CD1 mouse at 10.36 mg/kg administered via oral gavage by LC-MS/MS method; format: ADME, organism-based; conditions: in vivo; how it was run: as §1
[18] = Clearance in CD1 mouse at 0.192 mg/kg, iv as bolus dose by LC-MS/MS method; format: ADME, organism-based; conditions: in vivo; how it was run: as §1
[19] = Cmax in CD1 mouse at 10.36 mg/kg administered via oral gavage by LC-MS/MS method; format: ADME, organism-based; set-up: dose 10.36 mg/kg, route oral; conditions: in vivo; how it was run: as §1
[20] = Half life in CD1 mouse at 0.192 mg/kg, iv as bolus dose by LC-MS/MS method; format: ADME, organism-based; conditions: in vivo; how it was run: as §1
[21] = Oral bioavailability in CD1 mouse at 10.36 mg/kg administered via gavage by LC-MS/MS method; format: ADME, organism-based; conditions: in vivo; how it was run: as §1
[22] = Tmax in CD1 mouse at 10.36 mg/kg administered via oral gavage by LC-MS/MS method; format: ADME, organism-based; conditions: in vivo; how it was run: as §2
[23] = AUC (infinity) in CD1 mouse at 10.36 mg/kg administered via oral gavage by LC-MS/MS method; format: ADME, organism-based; set-up: dose 10.36 mg/kg, route oral, time infinity; conditions: in vivo; how it was run: as §1
[24] = Volume of distribution in CD1 mouse at 0.192 mg/kg, iv as bolus dose by LC-MS/MS method; format: ADME, organism-based; conditions: in vivo; how it was run: as §2
[25] = Tmax in CD1 mouse at 4.42 mg/kg administered via oral gavage by LC-MS/MS method; format: ADME, organism-based; conditions: in vivo; how it was run: as §2
[26] = AUC (infinity) in CD1 mouse at 4.42 mg/kg administered via oral gavage by LC-MS/MS method; format: ADME, organism-based; set-up: dose 4.42 mg/kg, time infinity, route oral; conditions: in vivo; how it was run: as §1
[27] = Cmax in CD1 mouse at 4.42 mg/kg administered via oral gavage by LC-MS/MS method; format: ADME, organism-based; set-up: dose 4.42 mg/kg, route oral; conditions: in vivo; how it was run: as §1
[28] = Oral bioavailability in CD1 mouse at 4.42 mg/kg administered via gavage by LC-MS/MS method; format: ADME, organism-based; conditions: in vivo; how it was run: as §2
[29] = AUC (0 to t) in CD1 mouse at 4.42 mg/kg administered via oral gavage by LC-MS/MS method; format: ADME, organism-based; conditions: in vivo; how it was run: as §1

Chain of serum albumin (P02768 whole entry): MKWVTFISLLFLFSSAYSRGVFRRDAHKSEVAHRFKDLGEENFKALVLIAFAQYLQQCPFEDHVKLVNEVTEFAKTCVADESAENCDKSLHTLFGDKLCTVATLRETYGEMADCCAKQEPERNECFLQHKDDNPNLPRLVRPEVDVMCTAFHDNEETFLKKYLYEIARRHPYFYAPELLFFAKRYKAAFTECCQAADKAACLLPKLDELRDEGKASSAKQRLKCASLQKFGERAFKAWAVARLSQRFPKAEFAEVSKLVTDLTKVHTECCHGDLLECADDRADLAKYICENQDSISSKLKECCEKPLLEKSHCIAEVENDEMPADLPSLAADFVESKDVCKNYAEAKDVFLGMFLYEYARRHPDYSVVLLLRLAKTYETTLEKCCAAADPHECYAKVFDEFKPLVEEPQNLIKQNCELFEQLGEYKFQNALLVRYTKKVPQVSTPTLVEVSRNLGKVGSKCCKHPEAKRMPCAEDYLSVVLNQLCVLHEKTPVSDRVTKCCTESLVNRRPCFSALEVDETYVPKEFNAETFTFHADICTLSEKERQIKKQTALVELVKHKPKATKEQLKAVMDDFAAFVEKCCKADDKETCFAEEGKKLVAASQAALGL

Cc1[nH]c(C)c(-c2ccc(-c3cccc(C(F)(F)F)c3)nc2)c(=O)c1Cl
clearance [1]: 1.52 mL/min/kg
AUC(0-inf) [2]: 39500 ng·h/mL
AUC(0-t) [3]: 39500 ng·h/mL
half-life [4]: 5.13 h
fraction unbound (serum albumin): 0.05
bioavailability [5]: 38.7%
Cmax [6]: 2470 ng/mL
Tmax [7]: 3 h
Vd [8]: 0.68 L/kg
IC50 (Plasmodium falciparum): 40 nM
ED50 (Plasmodium yoelii): 1.2 mg/kg

Cc1[nH]c(C)c(-c2ccc(OCc3ccccc3C(F)(F)F)nc2)c(=O)c1Br
IC50 (Plasmodium falciparum): 11 nM

Cc1[nH]c(C)c(-c2ccc(-c3ccc(F)cc3)nc2)c(=O)c1Cl
IC50 (Plasmodium falciparum): 82 nM

Cc1[nH]c(C)c(-c2ccc(-c3cccc(C(F)(F)F)c3)nc2)c(=O)c1Br
IC50 (Plasmodium falciparum): 7 nM

Cc1[nH]c(C)c(-c2ccc(OCc3ccc(OC(F)(F)F)cc3)nc2)c(=O)c1Cl
AUC(0-t) [9]: 5600 ng·h/mL
Tmax [10]: 6 h
clearance [11]: 2.74 mL/min/kg
AUC(0-inf) [12]: 5600 ng·h/mL
Cmax [13]: 300 ng/mL
fraction unbound (serum albumin): 0.03
half-life [14]: 5.32 h
bioavailability [15]: 11%
Vd [16]: 1.26 L/kg
IC50 (Plasmodium falciparum): 14 nM
ED50 (Plasmodium yoelii): 16.3 mg/kg

Cc1[nH]c(C)c(-c2ccc(-c3ccccc3Cl)nc2)c(=O)c1Cl
IC50 (Plasmodium falciparum): 26 nM

Cc1[nH]c(C)c(-c2ccc(C#Cc3ccc(C(F)(F)F)cc3)nc2)c(=O)c1Br
IC50 (Plasmodium falciparum): 58 nM

Cc1[nH]c(C)c(-c2ccc(C#Cc3ccc(F)cc3F)nc2)c(=O)c1Cl
IC50 (Plasmodium falciparum): 472 nM

Cc1[nH]c(C)c(-c2ccc(CCc3ccc(C(F)(F)F)cc3)nc2)c(=O)c1Cl
IC50 (Plasmodium falciparum): 5 nM

Cc1[nH]c(C)c(-c2ccc(OCc3ccc(F)cc3)nc2)c(=O)c1Br
IC50 (Plasmodium falciparum): 10 nM

Cc1[nH]c(C)c(-c2ccc(OCc3ccc(C(F)(F)F)cc3)nc2)c(=O)c1Cl
IC50 (Plasmodium falciparum): 5 nM

Cc1[nH]c(C)c(-c2ccc(OCc3cccc(C(F)(F)F)c3)nc2)c(=O)c1Br
IC50 (Plasmodium falciparum): 4 nM

Cc1[nH]c(C)c(-c2ccc(OCc3cc(C(F)(F)F)cc(C(F)(F)F)c3)nc2)c(=O)c1Br
IC50 (Plasmodium falciparum): 33 nM

Cc1[nH]c(C)c(-c2ccc(Oc3ccc(OC(F)(F)F)cc3)nc2)c(=O)c1Cl
IC50 (Plasmodium falciparum): 33 nM

Cc1[nH]c(C)c(-c2ccc(-c3ccc(F)cc3)nc2)c(=O)c1Br
IC50 (Plasmodium falciparum): 129 nM

Cc1[nH]c(C)c(-c2ccc(-c3ccccc3Cl)nc2)c(=O)c1Br
IC50 (Plasmodium falciparum): 44 nM

Cc1[nH]c(C)c(-c2ccc(-c3ccccc3F)nc2)c(=O)c1Cl
IC50 (Plasmodium falciparum): 49 nM

Cc1[nH]c(C)c(-c2ccc(-c3ccc(OC(F)(F)F)cc3)nc2)c(=O)c1Br
AUC(0-t) [17]: 109000 ng·h/mL
clearance [18]: 0.72 mL/min/kg
Cmax [19]: 4100 ng/mL
half-life [20]: 14.6 h
bioavailability [21]: 49.1%
fraction unbound (serum albumin): 0.04
Tmax [22]: 10 h
AUC(0-inf) [23]: 118000 ng·h/mL
Vd [24]: 0.91 L/kg
IC50 (Plasmodium falciparum): 20 nM

Cc1[nH]c(C)c(-c2ccc(-c3ccc(C(F)(F)F)cc3)nc2)c(=O)c1Cl
Tmax [25]: 10 h
AUC(0-inf) [26]: 106000 ng·h/mL
Cmax [27]: 3310 ng/mL
bioavailability [28]: 100%
AUC(0-t) [29]: 101000 ng·h/mL
fraction unbound (serum albumin): 0.05
IC50 (Plasmodium falciparum): 16 nM
ED50 (Plasmodium yoelii): 0.25 mg/kg

Cc1[nH]c(C)c(-c2ccc(C#Cc3ccc(C(F)(F)F)cc3)nc2)c(=O)c1Cl
IC50 (Plasmodium falciparum): 97 nM
